Assay outcomes deposited in PubChem BioAssay by The Scripps Research Institute Molecular Screening Center.
PAFAH1B2 FP inh – PAFAH1B2 enzyme inhibitors, primary screen, biochemical, fluorescence polarization, human; AID 492953, 2010; inhibition, % at 3.39 µM; recombinant PAFAH1B2, FP-rhodamine activity probe; 340,000 compounds, 1.2% hits; Platelet-activating factor acetylhydrolase IB subunit alpha2 (Homo sapiens), P68402;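 active means inhibition above the mean of all tested compounds plus 3 SD, cut at about 24% in these data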
ARFGAP1 inh – inhibitors of rat ARFGAP1 GAP activity, primary screen, biochemical, fluorescence polarization, GDP tracer; AID 651572, 2012; 360,000 compounds, 0.26% hits; Arfgap1-stimulated ARF1 GTP hydrolysis, GDP FP detection; inhibition, % at 16.5 µM; ADP-ribosylation factor GTPase-activating protein 1 (Rattus norvegicus), Q62848;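 active means inhibition above a per-plate limit, mean inhibition of low control wells plus 3 SD, cut at about 25% in these data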
Target sequence (Q62848 1-136 limits assumed): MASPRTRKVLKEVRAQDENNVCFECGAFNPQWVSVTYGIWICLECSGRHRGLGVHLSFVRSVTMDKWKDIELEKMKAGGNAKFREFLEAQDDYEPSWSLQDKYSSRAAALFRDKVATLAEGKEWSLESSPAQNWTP
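Material: truncated rat Arfgap1 GAP domain; Incubation: compound-enzyme preincubation 20 min, reaction 120 min, detection 60 min, 25 °C; Read-out: percent inhibition of Arfgap1-stimulated GTP hydrolysis; Technique: FP, GDP Alexa 633 tracer displaced from anti-GDP antibody, 620/688 nm; Controls: No-Arfgap1 wells (100%) versus DMSO full-reaction wells (0%); Replication: single well per compound.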
ASAP1 GAP inh – inhibitors of human ASAP1 ArfGAP activity, primary screen, biochemical, fluorescence polarization; Arf-GAP with SH3 domain, ANK repeat and PH domain-containing protein 1 (Homo sapiens), …; ASAP1-stimulated ARF1 GTP hydrolysis, GDP FP detection; inhibition, % at 16.5 µM; 360,000 compounds, 0.19% hits; AID 624377, 2012; in the data active means inhibition above about 25%
Target sequence (Q9ULH1 325-724 limits assumed): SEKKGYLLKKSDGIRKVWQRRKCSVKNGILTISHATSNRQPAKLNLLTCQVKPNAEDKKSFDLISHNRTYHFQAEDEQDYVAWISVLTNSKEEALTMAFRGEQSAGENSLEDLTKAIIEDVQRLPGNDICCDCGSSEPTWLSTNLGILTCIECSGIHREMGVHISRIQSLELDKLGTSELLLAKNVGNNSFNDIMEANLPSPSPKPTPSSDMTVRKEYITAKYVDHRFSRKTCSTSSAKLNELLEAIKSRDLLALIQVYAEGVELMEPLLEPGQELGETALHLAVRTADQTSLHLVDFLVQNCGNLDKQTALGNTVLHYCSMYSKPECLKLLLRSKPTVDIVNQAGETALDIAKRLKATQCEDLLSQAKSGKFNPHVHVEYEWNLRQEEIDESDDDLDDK
PAFAH2 inh – PAFAH2 enzyme inhibitors, primary screen, biochemical, fluorescence polarization, human; recombinant PAFAH2, FP-rhodamine activity probe; inhibition, % at 3.39 µM; 340,000 compounds, 0.99% hits; AID 492956, 2010;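 active means inhibition above the mean over all tested compounds plus 3 SD, cut at about 30% in these data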;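 further: inhibitors block probe labeling of enzyme so polarization drops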
pPAFAH FP inh – pPAFAH enzyme inhibitors, primary screen, biochemical, fluorescence polarization, human. Platelet-activating factor acetylhydrolase (Homo sapiens), Q13093. recombinant pPAFAH, FP-rhodamine probe fluorescence polarization. inhibition, % at 3.39 µM. 330,000 compounds, 1.5% hits;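 active means inhibition above the mean inhibition across the screen plus 3 SD, cut at about 25% in these data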;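 further: inhibitors block binding of the rhodamine activity-based probe so polarization drops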
PAFAH1B3 inh – PAFAH1B3 enzyme inhibitors, primary screen, biochemical, fluorescence polarization, human | Platelet-activating factor acetylhydrolase IB subunit alpha1 (Homo sapiens), Q15102 | recombinant PAFAH1B3, FP-rhodamine probe | 340,000 compounds, 0.28% hits | inhibition, % at 3.39 µM | AID 492972, 2010;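 active means inhibition above the screen-wide average of all tested compounds plus 3 SD, cut at about 25% in these data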
PAFAH2 confirm – PAFAH2 enzyme inhibitors, confirmation, biochemical, fluorescence polarization, human; 2,300 compounds, 65% hits; inhibition, % at 3.39 µM; shares compounds with PAFAH2 inh; recombinant PAFAH2, FP-rhodamine activity probe;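 active means mean inhibition over three repeats above a set limit taken from the earlier primary screen, cut at about 30% in these data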;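 further: inhibitor blocks binding of rhodamine activity probe so polarization falls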
Large screens that a line does not name were inactive (follow-up assays come after a bar, where shown). A selection: hits, their analogues and other compounds. The true share with any hit is near 2.7%.

Cc1ccn(C(=O)c2ccc(NC(=O)C3CC3)cc2)n1	PAFAH2 inh 63 | PAFAH2 confirm 53
Cc1cc(C)cc(C(=O)OCC(=O)NCc2cccs2)c1	none
N#Cc1ccc(OCc2c(-c3ccccc3)nnn2CC(=O)O)cc1	none (no result: PAFAH1B2 FP inh, PAFAH2 inh, pPAFAH FP inh, PAFAH1B3 inh)
O=C1CCCN1C(=O)COc1ccccc1[N+](=O)[O-]	PAFAH2 inh 30.1 | PAFAH2 confirm inactive
O=C(O)C(Cc1ccccc1)N1C(=O)/C(=C/C=C/c2ccco2)SC1=S (stereo not drawn)	PAFAH2 inh 59.9 (no result: pPAFAH FP inh) | PAFAH2 confirm 47.0
Oc1ccc(Cc2ccccc2Cl)c(O)c1	none (no result: pPAFAH FP inh)
CCN(c1ccccc1)S(=O)(=O)c1ccc(Cl)c(NC(=O)COC(=O)c2ccc(Cl)c(N)c2)c1	PAFAH2 inh 40.2 | PAFAH2 confirm inactive
COC(=O)CCN1CCC2CC1c1cc(N3CCCCC3)ccc12 (stereo not drawn)	none (no result: PAFAH1B2 FP inh, PAFAH2 inh, pPAFAH FP inh, PAFAH1B3 inh)
O=C(COC(=O)/C=C/c1ccc(OC(F)F)cc1)Nc1cccc(S(=O)(=O)N2CCCC2)c1	PAFAH2 inh 34 | PAFAH2 confirm 37
O=C(COC(=O)/C=C/c1ccccc1[N+](=O)[O-])NCC(F)(F)F	PAFAH2 inh 29.9 | PAFAH2 confirm inactive
O=C1CCC/C=C\C[C@@H](CC(=O)N(CCO)Cc2ccccc2)C(=O)N[C@H](Cc2c[nH]c3ccccc23)CO1	none
CCCCCCCCC(=O)N1C(C)CCC1C (stereo not drawn)	none (no result: PAFAH1B2 FP inh, PAFAH2 inh, pPAFAH FP inh, PAFAH1B3 inh)
CSc1ncccc1C(=O)OCC(=O)c1[nH]c(C)c(C(C)=O)c1C	none
COc1cc(/C=C2\C(=O)ON=C2c2ccccc2)cc(Br)c1O	PAFAH2 inh 59.1 | PAFAH2 confirm 61.0
O=C(NCc1ccccc1)[C@@H]1CCCN1C(=O)[C@H]1CCCN1C(=O)c1ccc(F)cc1F	none (no result: PAFAH1B2 FP inh, PAFAH2 inh, pPAFAH FP inh, PAFAH1B3 inh)
Cc1ccc(S(=O)(=O)N2CCOCC2)cc1NC(=O)COC(=O)c1ccc(OCc2c(C)noc2C)cc1	PAFAH2 inh 43.7 | PAFAH2 confirm 50.6
CCOc1cc(N2CCOCC2)c(OCC)cc1NC(=O)c1ccc(OC)c(S(=O)(=O)N2CCOCC2)c1	none
Cc1ccc(Nc2nc(N)nc(CSC(=S)N3CCOCC3)n2)c(C)c1	PAFAH2 inh 45.7 | PAFAH2 confirm 41.6
O=C(COC(=O)/C=C/c1cccs1)Nc1cccc(S(=O)(=O)N2CCOCC2)c1	PAFAH2 inh 68 | PAFAH2 confirm 56
Cc1ccc(NC(=O)Cc2nc(COC(=O)Cc3cccc(C(F)(F)F)c3)cs2)cc1	PAFAH2 inh 47.2 (no result: pPAFAH FP inh) | PAFAH2 confirm inactive
CCOc1ccc(NC(=O)CN(C)C(=O)c2cc(C3CC3)nn2-c2ccccc2)cc1OCC	none (no result: pPAFAH FP inh)
O=C1CCCC/C=C\C[C@H](CC(=O)N(CCO)Cc2ccccc2)C(=O)N[C@@H](Cc2ccccc2)CO1	PAFAH2 inh 45 | PAFAH2 confirm inactive
Cc1ccc(S(=O)(=O)N(C)C)cc1NC(=O)COC(=O)c1ccc(Cl)cc1	PAFAH2 inh 35.2 | PAFAH2 confirm inactive
COc1ccc(OC)c(S(=O)(=O)CC(=O)c2cc3ccccc3oc2=O)c1	none (no result: PAFAH1B2 FP inh, PAFAH2 inh, pPAFAH FP inh, PAFAH1B3 inh)
COc1cccc(-c2nc3ccc(O)cc3c(=O)o2)c1	PAFAH2 inh 72 | PAFAH2 confirm 52
Cc1nc2cc(N3CCN(C)CC3)c(NC(=O)Cc3ccccc3)cc2c(=O)n1Cc1ccccc1	PAFAH2 inh 42 | PAFAH2 confirm inactive
COC(=O)C1=C(C)N(CC(C)C)C(=S)NC1c1ccc(Cl)cc1 (stereo not drawn)	none (no result: PAFAH1B2 FP inh, PAFAH2 inh, pPAFAH FP inh, PAFAH1B3 inh)
Cc1c(C(=O)OC2CCCC2C)[nH]c2c1C(=O)CCC2 (stereo not drawn)	PAFAH2 inh 59.1 | PAFAH2 confirm 38.7
CCc1nc2ccc(C(=O)NCc3ccc4c(c3)OCO4)cn2c1N(C)C(=O)Cc1ccccc1	none (no result: PAFAH1B2 FP inh, PAFAH2 inh, pPAFAH FP inh, PAFAH1B3 inh)
Cc1ccc(S(=O)(=O)N2CCOCC2)cc1NC(=O)COC(=O)c1ccc2c(c1)OCCO2	PAFAH2 inh 69.9 | PAFAH2 confirm 59.0
Cc1cc(=O)oc2c3c(cc(OCC(=O)NCc4cccnc4)c12)OC(C)(C)CC3	none
O=C(CSc1ccccc1C(=O)O)NC1CCCCCC1	none
